Screening results deposited in PubChem by Johns Hopkins Ion Channel Center.
An excerpt weighted towards active compounds, which were near 3.1% of everything screened.
KCNQ1 act: potentiators or activators of KCNQ1 channel, primary screen, cell-based, thallium flux, high-throughput. Potassium voltage-gated channel subfamily KQT member 1 (Homo sapiens), P51787. CHO-K1 KCNQ1, thallium flux FluxOR fluorescence; active compounds read high. B-score at 10 µM. 310,000 tested, 0.35% active;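 active means fluorescence ratio B-score, a plate-corrected score, at least three library SD, with initial intensity B-score within 5 SD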
Target sequence (P51787 whole entry, looked up): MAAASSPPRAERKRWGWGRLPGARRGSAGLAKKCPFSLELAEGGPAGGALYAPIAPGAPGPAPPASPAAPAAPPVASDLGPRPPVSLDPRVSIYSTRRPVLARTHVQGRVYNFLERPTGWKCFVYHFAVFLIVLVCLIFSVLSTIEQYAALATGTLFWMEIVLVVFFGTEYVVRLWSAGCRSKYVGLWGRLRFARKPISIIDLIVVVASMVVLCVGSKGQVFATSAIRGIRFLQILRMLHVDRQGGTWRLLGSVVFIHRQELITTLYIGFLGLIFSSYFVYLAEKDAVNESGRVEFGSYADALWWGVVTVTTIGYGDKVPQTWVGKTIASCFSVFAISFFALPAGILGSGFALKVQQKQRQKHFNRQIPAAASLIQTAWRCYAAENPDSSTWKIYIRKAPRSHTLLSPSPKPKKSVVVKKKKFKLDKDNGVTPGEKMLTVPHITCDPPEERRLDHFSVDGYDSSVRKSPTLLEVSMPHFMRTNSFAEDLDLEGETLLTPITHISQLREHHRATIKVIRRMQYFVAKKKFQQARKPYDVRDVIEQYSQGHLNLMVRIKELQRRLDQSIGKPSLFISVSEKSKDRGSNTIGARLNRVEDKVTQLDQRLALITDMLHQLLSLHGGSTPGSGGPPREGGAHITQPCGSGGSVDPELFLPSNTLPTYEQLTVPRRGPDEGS
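assay system = KCNQ1-transfected CHO-K1 cells | medium = assay buffer with matched DMSO | probe or stimulus = depolarizing K+/Tl+ stimulus, K2SO4 and Tl2SO4 each 12.5 mM in 5x stock | dosing = single dose | incubation = dye 90 min, compound 20 min, room temperature | detection = kinetic FluxOR fluorescence, 10 s baseline plus 110 s post-stimulus | evaluation = ratio B score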
KCNK9 block: KCNK9 potassium channel inhibitors, primary screen, HEK293 cells, thallium flux; Potassium channel subfamily K member 9 (Homo sapiens), Q9NPC2; FluxOR thallium flux fluorescence; active compounds read low; B-score at 10 µM; 310,000 tested, 1.2% active; AID 488922, 2010;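 active means ratio B-score over 3 SD below the library mean, with starting fluorescence within 5 SD of its mean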;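 further: negative B-score means less thallium flux so channel inhibition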
KCNK3 block: human KCNK3 channel inhibitors, primary screen, CHO cells, FluxOR thallium flux, B-score | Potassium channel subfamily K member 3 (Homo sapiens), O14649 | FluxOR fluorescence; active compounds read low | B-score at 10 µM | 340,000 tested, 0.84% active | AID 602410, 2012;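 active means B-score under library mean minus 4 SD, starting fluorescence ratio at most library mean plus 5 SD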;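 further: more negative B-score means stronger inhibition of thallium flux through KCNK3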
KCNQ1 inh: inhibitors of human KCNQ1 channel, primary screen, cell-based, thallium flux, high-throughput; CHO-K1 KCNQ1, FluxOR thallium flux fluorescence; active compounds read high; B-score at 10 µM; 310,000 tested, 1.3% active;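 active means compounds whose thallium flux B-score, printed positive for inhibition, exceeds three library SD while starting fluorescence stays within three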;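 further: channel opened by potassium depolarization with thallium stimulus after 20 min compound exposure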
hERG protect: hERG rescue from dofetilide block, primary screen, cell-based, CHO-hERG, FluxOR thallium flux, dofetilide IC70; dofetilide IC70 present; activation (rescue from dofetilide block), less the hit threshold, % at 10 µM; 310,000 tested, 0.51% active; AID 1511, 2009;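 active means activation above the mean of controls blocked by dofetilide plus 5 SD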;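 further: thallium influx through hERG after potassium depolarization seen as dye fluorescence rise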
KCNK9 inh conf: KCNK9 potassium channel inhibitors, confirmation, HEK293 cells, thallium flux, duplicate; FluxOR thallium flux fluorescence; 4,900 tested, 43% active; inhibition, % at 10 µM; shares compounds with KCNK9 block;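 active means thallium signal inhibited by more than 5 SD of the compound-free buffer control wells, on both duplicate plates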
Kir21 sel: mouse Kir2.1 channel inhibition, confirmation, selectivity assay for KCNK9 modulator project, cell-based, HEK293, thallium flux. shares compounds with KCNK9 block. Kir2.1 cells, FluxOR thallium flux fluorescence. inhibition, % at 10 µM. 4,900 tested, 4% active. AID 492993, 2010;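 active means thallium signal drop more than 5 SD beyond the mean of the no-compound control wells, seen in both duplicate plates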;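 further: signal is fluorescence rise after thallium addition divided by baseline fluorescence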
HEK293 Tl ctr: thallium flux in non-induced HEK293 cells, confirmation, counter-screen for KCNK9 inhibitor project, cell-based, second counter screen, non-induced KCNK9-HEK293 | shares compounds with KCNK9 block | FluxOR thallium flux | inhibition, % at 10 µM | 4,900 tested, 40% active;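 active means thallium signal drop beyond 5 SD of the untreated control mean, on both duplicate plates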
Hits are given with their value; - = inactive; . = no result shown.

SMILES	KCNQ1 act	KCNK9 block	KCNK3 block	KCNQ1 inh	hERG protect	KCNK9 inh conf	Kir21 sel	HEK293 Tl ctr
O=C(C[n+]1cccc(NC(=O)c2ccccc2)c1)c1cccc([N+](=O)[O-])c1	-	-	-	-	-	.	.	.
O=C(CC1C(=O)N(c2ccccc2)C(=S)N1c1ccccc1)c1ccccc1 (configuration not stated)	-	-	-	-	-	.	.	.
COc1ccc(C(=O)COc2ccccc2C(N)=O)cc1	-	-	-	-	-	.	.	.
C/C(=N/N1CCN(Cc2cccc3ccccc23)CC1)c1ccco1	-	-	-	-	-	-	-	-
CCn1cc(CCCC(=O)NCc2ccc(OC)cc2)c2ccccc21	-	-	-	-	-	-	-	-
O=c1c2ccccc2nnn1CSc1nc2ccccc2c(=O)n1Cc1ccco1	-	-	-	-	-	.	.	.
Cc1cc(C)cc(NC(=O)C[n+]2ccccc2)c1	-	-	-	-	-	.	.	.
CCc1nc(SCC(=O)c2ccc3c(c2)OCCO3)c2ccccc2n1	-	-	-	-	-	.	.	.
Cc1cc(C)c2c(=O)n(CC(=O)NC3CCCC3)sc2n1	-	-	-	-	-	.	.	.
CCOc1ccccc1C(=O)NC(C(=O)Nc1cccnc1)C(C)C (configuration not stated)	-	-	-	-	-	.	.	.
COc1cccc(NC(=O)C(c2ccccc2)N2CCCCC2)c1 (configuration not stated)	-	-	-	-	-	.	.	.
COc1ccc(CNC(=O)c2cc(=O)c3ccccc3o2)cc1	-	-	-	-	-	.	.	.
COC(=O)/C=C/c1ccccc1S(=O)(=O)N(Cc1ccccc1)Cc1ccco1	-	-8.55	-	-	-	30.0%	-	38.5%
CCCCN1CC(COC)Oc2cccc(F)c2S1(=O)=O (configuration not stated)	.	.	-	.	.	.	.	.
O=C(O)c1ccccc1C(=O)NCCc1c(C(=O)O)[nH]c2ccc(F)cc12	-	-	-	-	-	.	.	.
Cc1ccc(SCCN2CCN(Cc3ccccc3)CC2)cc1	-	-	-	-	-	-	-	-
CCOC(=O)c1sc(NC(=O)CSc2n[nH]c(CC(C)C)n2)nc1C	-	-	-	-	-	.	.	.
Cc1ccc2c(CN3CCC(C(N)=O)CC3)cc(=O)oc2c1C	-	-	-	-	-	.	.	.
COc1ccccc1NC(=O)Cc1cccc2ccccc12	-	-	-	-	-	.	.	.
CCN(c1ccccc1)c1nc(Cl)nc2c1cnn2C	.	.	-	.	.	.	.	.
CN1CCN(Cc2cccc(Oc3ccccc3)c2)CC1	-	-	-	-	-	.	.	.
Cc1nn(Cc2ccc(Cl)cc2)c(=O)n1N(C)c1ncc(C(F)(F)F)cc1Cl	-	-	-	-	-	-	-	-
O=C(CN(C(=O)c1csnn1)c1cccc2ccccc12)NC1CCCC1	-	-	-	-	-	.	.	.
O=[N+]([O-])c1ccc(N/N=C\c2cccn2-c2ccccc2)nc1	-	-12	-9.78	-	-	65.0%	-	61.5%
Cc1cc(N2CCOCC2)n2nc(-c3cccc(F)c3)cc2n1	-	-	-	-	-	.	.	.
SMILES	KCNQ1 act	KCNK9 block	KCNK3 block	KCNQ1 inh	hERG protect	KCNK9 inh conf	Kir21 sel	HEK293 Tl ctr
Cc1c(C)n(C(=O)CN2CCN(c3ccccn3)CC2)c2ccccc12	-	-	-	-	-	-	-	-
O=C(NCc1ccccc1)C1=C[C@H](C2CCCCC2)C[C@H](OCCCCO)O1	-	-	-	-	-	-	-	-
Cn1c(=O)c2c(nc(CN3CCN(C(c4ccccc4)c4ccccc4)CC3)n2CC(N)=O)n(C)c1=O	-	-	-	-	-	.	.	.
C=CCC(=O)N(CC)CC1CCCN(CCc2cccc(F)c2)C1 (configuration not stated)	-	-9.1	-	-	-	-	-	-
CCOC(=O)C1=C(C)N=C2SC(CC)C(=O)N2C1c1cccc(F)c1 (configuration not stated)	-	-12	-	-	-	36%	-	34%
COC(=O)c1sccc1NC(=S)N1CCCCC1C (configuration not stated)	-	-	-	-	-	-	-	-
Cc1ccccc1-c1ocnc1C(=O)Nc1ccccc1NC(=O)c1ccccn1	-	-8.7	-	-	-	38%	-	-
Cc1ccc(CCS(=O)(=O)c2ccc(C(C)(C)C)cc2)cn1	-	-	-	-	-	.	.	.
c1ccc2oc(-c3csc(N4CCOCC4)n3)cc2c1	-	-	-	-	-	.	.	.
Cc1nn(Cc2ccc([N+](=O)[O-])cc2)c(=O)n1N(C)c1ncc(C(F)(F)F)cc1Cl	-	-	-	-	-	.	.	.
CCCCOC(=O)/C(=C/C=C/c1ccccc1)NC(=O)c1ccccc1	-	-	-	-	-	.	.	.
CCN1CCN(c2nc(-c3cccs3)nc3ccccc23)CC1	-	-	-	-	-	.	.	.
Cc1ccc(S(=O)(=O)CCNC(=O)Cc2ccccc2)cc1	-	-	-	-	-	.	.	.
CC(C)CCC(C)N=Cc1c(O)n(Cc2ccccc2)c(=O)c2ccccc12 (configuration not stated)	-	-12.8	-	-	-	73.5%	-	43.5%
CCOC(=O)C(C)Sc1ncc(-c2ccccc2)cn1 (configuration not stated)	-	-	-	-	-	.	.	.
CN(C)c1cccc(C(=O)OCC(=O)N2CCc3ccccc3C2)c1	-	-	-	-	-	-	-	-
COc1ccc(Cl)cc1Nc1ncnc2sc(C)c(S(=O)(=O)N3CCC(C)CC3)c12	-	-9.7	-	-	-	48%	-	34%
COc1ccc(-c2csc(N(Cc3ccco3)C(=O)c3cccs3)n2)cc1	-	-9.4	-	-	-	50%	-	40%
